Calls of active or inactive are those of the source. The calls are words filed in the database; no cut-off is given here.
Columns and labels:
[1] = system: Alternaria alternata; assay: Antifungal activity against Alternaria alternata SRRC 1107 after 24 to 48 hr; type: functional, organism-based
Procedure, shortened: (§1)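 Conidia harvested in 1% PDB (pH 6.0), diluted to 10⁵/mL and germinated before exposure to peptide in 1% PDB. Four 50 µL aliquots plated on PDA and colonies counted after 24–48 h. Percent mortality vs untreated control fitted by dose–response to give IC50; MIC = complete inhibition; each fungus tested at least twice.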

[2] = system: Colletotrichum destructivum; assay: Antifungal activity against Colletotrichum destructivum ATCC 42492 after 24 to 48 hr; type: functional, organism-based
Procedure, shortened: (§2)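 Conidia diluted to 10⁴/mL (Fusarium) or 10⁵/mL and germinated 8 h at 30 °C (A. flavus, Fusarium, P. italicum) or overnight at 22 °C. Four 50 µL aliquots spread on PDA, colonies counted after 24–48 h at 30 or 22 °C. Percent mortality vs untreated control fitted by dose–response to give IC50; MIC = complete inhibition; two experiments.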

[3] = system: Rhizoctonia solani; assay: Antifungal activity against Rhizoctonia solani SRRC 1443 assessed as thin hyphae at 20 uM after 48 hr by microscopic analysis; type: functional, organism-based
[4] = system: Aspergillus flavus; assay: Antifungal activity against Aspergillus flavus 70-GFP after 24 to 48 hr; type: functional, organism-based; procedure, shortened: as §1
[5] = system: Penicillium italicum; assay: Antifungal activity against Penicillium italicum SRRC 2352 after 24 to 48 hr; type: functional, organism-based; procedure, shortened: as §2
[6] = system: Verticillium dahliae; assay: Antifungal activity against Verticillium dahliae SRRC 1030 after 24 to 48 hr; type: functional, organism-based; procedure, shortened: as §2
[7] = system: Rhizoctonia solani; assay: Antifungal activity against Rhizoctonia solani SRRC 1443 assessed as appearance of extracellular material surrounding hyphae at 20 uM after 48 hr by microscopic analysis; type: functional, organism-based
[8] = system: Phytophthora cinnamomi; assay: Antifungal activity against Phytophthora cinnamomi after 48 hr by microplate assay; type: functional, organism-based
Procedure, shortened: (§3)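 Mycelia grown in 1% PDB 48 h at 28 °C, 90 rpm, blended, adjusted to ~10⁵ fragments/mL. Fragments incubated in 24-well plates with peptide at 2–40 µM final in 1% PDB, 2 mL total, 48 h at 90 rpm. MIC recorded as lowest concentration completely inhibiting growth; three replicate experiments.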

[9] = system: Aspergillus flavus; assay: Antifungal activity against Aspergillus flavus 70-GFP assessed as thick germ tube at 25 uM after 8 hr by microscopic analysis relative to control; type: functional, organism-based
Procedure, shortened: (§4)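 A. flavus 70-GFP conidia (10⁶/mL) incubated 8 h at 30 °C with 0–25 µM peptide in 1% PDB. Germ tube and spore morphology examined by GFP fluorescence microscopy (excitation 480 nm, emission 530 nm). Repeated twice.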

[10] = system: Rhizoctonia solani; assay: Antifungal activity against Rhizoctonia solani SRRC 1443 assessed as jagged hyphae at 20 uM after 48 hr by microscopic analysis; type: functional, organism-based
[11] = system: Xanthomonas campestris; assay: Antibacterial activity against Xanthomonas citri subsp. malvacearum race 18 after 24 to 48 hr; type: functional, organism-based, Xanthomonas citri pv. malvacearum
Procedure, shortened: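 X. campestris pv. malvacearum race 18 grown overnight in nutrient broth at 28 °C, 225 rpm, then diluted to 10⁴ CFU/mL. Exposed to D4E1 for 60 min at 28 °C. Four aliquots plated on NB and colonies counted after 24–48 h at 28 °C. Percent mortality vs 0 µM control; IC50 from dose–response curve fit; MIC = complete inhibition; tested twice.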

[12] = system: Aspergillus flavus; assay: Antifungal activity against Aspergillus flavus 70-W after 24 to 48 hr; type: functional, organism-based; procedure, shortened: as §2
[13] = system: Cercospora kikuchii; assay: Antifungal activity against Cercospora kikuchii SRRC 1078 after 24 to 48 hr; type: functional, organism-based; procedure, shortened: as §2
[14] = system: Rhizoctonia solani; assay: Antifungal activity against Rhizoctonia solani SRRC 1443 after 48 hr by microplate assay; type: functional, organism-based; details: SRRC 1443, 48 h; procedure, shortened: as §3
[15] = system: Fusarium oxysporum; assay: Antifungal activity against Fusarium oxysporum SRRC 187 after 24 to 48 hr; type: functional, organism-based; procedure, shortened: as §2
[16] = system: Aspergillus flavus; assay: Antifungal activity against Aspergillus flavus 70-GFP assessed as germ tube breakage at 12.5 uM after 8 hr by microscopic analysis relative to control; type: functional, organism-based; procedure, shortened: as §4
[17] = system: Fusarium graminearum; assay: Antifungal activity against Fusarium graminearum SRRC 1042 after 24 to 48 hr; type: functional, organism-based
Procedure, shortened: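 Conidia harvested in 1% PDB (pH 6.0), diluted to 10⁴ conidia/mL, pregerminated 8 h at 30 °C. Germinated conidia exposed to D4E1 in 1% PDB at 30 °C; four aliquots spread on PDA and colonies counted after 24–48 h at 30 °C. Percent mortality vs 0 µM control; IC50 from dose–response fit of two experiments; MIC = complete growth inhibition.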

[18] = system: Berkeleyomyces basicola; assay: Antifungal activity against Thielaviopsis basicola SRRC 1277 after 24 to 48 hr; type: functional, organism-based; procedure, shortened: as §2
[19] = system: Pseudomonas amygdali pv. tabaci; assay: Antibacterial activity against Pseudomonas syringae pv. tabaci after 24 to 48 hr; type: functional, organism-based
[20] = system: Aspergillus flavus; assay: Antifungal activity against Aspergillus flavus 70-GFP assessed as reduction in spore germination at 25 uM after 8 hr by microscopic analysis relative to control; type: functional; parameters: scale not given: the % may be the effect or the level left
Procedure, shortened: (§5)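 Nongerminated A. flavus 70-GFP conidia (10⁶/mL) exposed to 0–25 µM peptide in 1% PDB, 8 h at 30 °C. Proportion of germinating conidia scored; GFP fluorescence microscopy (ex 480, em 530 nm). Experiment repeated twice; one-way ANOVA with Tukey separation.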

[21] = system: Aspergillus flavus; assay: Antifungal activity against Aspergillus flavus 70-GFP assessed as short germ tube at 25 uM after 8 hr by microscopic analysis relative to control; type: functional, organism-based; procedure, shortened: as §4
[22] = system: Globisporangium ultimum var. sporangiiferum; assay: Antifungal activity against Pythium ultimum var. sporangiiferum after 48 hr by microplate assay; type: functional, organism-based; procedure, shortened: as §3
[23] = system: Aspergillus flavus; assay: Antifungal activity against Aspergillus flavus 70-GFP assessed as vacuolization in spores at 12.5 uM after 8 hr by microscopic analysis relative to control; type: functional, organism-based; procedure, shortened: as §4
[24] = system: Aspergillus flavus; assay: Antifungal activity against Aspergillus flavus 70-GFP assessed as vacuolization in spores at 6 uM after 8 hr by microscopic analysis relative to control; type: functional, organism-based; procedure, shortened: as §4
[25] = system: Fusarium verticillioides; assay: Antifungal activity against Fusarium verticillioides SRRC 1082 after 24 to 48 hr; type: functional, organism-based; procedure, shortened: as §2
[26] = system: Claviceps purpurea; assay: Antifungal activity against Claviceps purpurea SRRC 118 after 24 to 48 hr; type: functional, organism-based; procedure, shortened: as §2
[27] = system: Rhizoctonia solani; assay: Antifungal activity against Rhizoctonia solani SRRC 1443 assessed as rough hyphae at 20 uM after 48 hr by microscopic analysis; type: functional, organism-based
[28] = system: Phytophthora nicotianae; assay: Antifungal activity against Phytophthora parasitica after 48 hr by microplate assay; type: functional, organism-based; procedure, shortened: as §3
[29] = system: Aspergillus flavus; assay: Antifungal activity against Aspergillus flavus 70-GFP assessed as reduction in spore germination at 12.5 uM after 8 hr by microscopic analysis relative to control; type: functional, organism-based; procedure, shortened: as §5

## H-FKLRAKIKVRLRAKIKL-OH
[1]
  IC50: 12.4 µM
  MIC: 25 µM
[2]
  IC50: 13 µM
  MIC: 25 µM
[3]
  Activity: Active
[4]
  IC50: 11 µM
  MIC: 25 µM
[5]
  IC50: 5.92 µM
  MIC: 25 µM
[6]
  IC50: 0.6 µM
  MIC: 5.25 µM
[7]
  Activity: Active
[8]
  MIC: 4.67 µM
[9]
  Activity: Active
[10]
  Activity: Active
[11]
  IC50: 0.19 µM
  MIC: 1.25 µM
[12]
  IC50: 7.75 µM
  MIC: 25 µM
[13]
  IC50: 8.67 µM
  MIC: 25 µM
[14]
  MIC: 26.7 µM
[15]
  IC50: 2.05 µM
  MIC: 12.5 µM
[16]
  Activity: Active
[17]
  IC50: 2.1 µM
  MIC: 25 µM
[18]
  IC50: 0.52 µM
  MIC: 6 µM
[19]
  IC50: 0.52 µM
  MIC: 2.25 µM
[20]
  Activity: >75%
[21]
  Activity: Active
[22]
  MIC: 13.3 µM
[23]
  Activity: Active
[24]
  Activity: Active
[25]
  IC50: 0.88 µM
  MIC: 12.5 µM
[26]
  IC50: 1.6 µM
  MIC: 20 µM
[27]
  Activity: Active
[28]
  MIC: 4.67 µM
[29]
  Activity: Active

Source: ChEMBL document CHEMBL3046730, “Broad-spectrum antimicrobial activity in vitro of the synthetic peptide D4E1” (J Agric Food Chem, 2001)
